According to PubChem BioAssay AID1800 (The Scripps Research Institute Molecular Screening Center, 2009):
In all, about 290,000 compounds went through this assay and about 1,600 (0.55%) were called active.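 The calls were made as follows: active = inhibition above the mean of all tested compounds plus 3 SD, set per campaign (cut at about 35% in these data); inactive = the rest.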 For the sample, actives were picked, then their nearest neighbours and some compounds at random.

test system: Hepatitis C virus NS3 helicase; test: HCV NS3 DNA unwinding blockers – biochemical, Cy5 molecular beacon fluorescence, primary screen (AID 1800); settings: at 10.9 µM, stronger effect = higher value;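 also: 0% = DMSO wells and 100% = thioflavine S control wells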
Summary of the method: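 System: Hepatitis C virus NS3 helicase domain fragment enzyme | Reagent: Annealed dual-labelled DNA beacon duplex, ATP-started | Compound dosing: 10.9 µM single point, 0.8% DMSO | Incubation: 1 h reaction at 25 °C, ATP-initiated | Technique: Cy5 fluorescence | Evaluation: Percent inhibition from t60/t0 fluorescence ratio | Benchmarks: Low DMSO, high thioflavine S at 110 µM | Replication: Singlicate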

inhibition, active:
CCOC(=O)c1ccccc1N1C(=O)C2Sc3[nH]c(=O)sc3C(/C=C/c3ccccc3)C2C1=O (configuration not stated) 37.9%
O=C(c1cccc(-n2cccc2)c1)N1CCN(S(=O)(=O)c2ccc(F)cc2)CC1 77%
CCOc1ccc(C(C(=O)NCCOC)N(CCOC)C(=O)CCC(=O)Nc2ccccn2)cc1 (configuration not stated) 38.9%
CCOc1ccc(C2C3=C(CCCC3=O)N(CC(=O)O)C3=C2C(=O)CCC3)cc1 59.8%
O=C(CCCN1C(=O)/C(=C\c2ccco2)SC1=S)Nc1cccc2ccccc12 40.1%
Cc1ccc(C2Nc3cccc4cccc(c34)N2)cc1 38.8%
CC(=O)Oc1cccc(N2C(=O)CC(Nc3ccc(N4CCOCC4)cc3)C2=O)c1 (configuration not stated) 48.2%
CS(=O)(=O)c1ccc2c(c1)SC1=NC(=O)/C(=C/c3ccco3)C(=N)N12 39.8%
COCCNC(=O)Nc1ccc2nc(-c3ccco3)c(-c3ccco3)nc2c1 42.2%
CC(Oc1ccccc1)C(=O)Nc1oc(-c2ccco2)c(-c2ccco2)c1C#N (configuration not stated) 52.5%
COc1ccc(C)cc1-n1nnnc1SCC(=O)c1cc(C)n(Cc2ccco2)c1C 52.1%
CC(C)c1ccc(C2C(C(=O)c3ccco3)=C(O)C(=O)N2CC2CCCO2)cc1 (configuration not stated) 55.9%

inhibition, inactive:
Cc1nn(CC(=O)Nc2ccc(F)cc2)c(=O)c2ccccc12 17.6%
O=C(N/N=C/c1ccco1)c1ccc(C(=O)N/N=C/c2ccco2)o1 -3.79%
Cc1ccc(S(=O)(=O)Oc2ccc(/C=N/NC(=O)c3ccncc3)cc2)cc1 -3.55%
O=C(CN1CCN(CC(=O)Nc2ccc3c(c2)OCO3)CC1)Nc1ccc(F)cc1 2%
CC(C)(COC(=O)Nc1ccccc1)COC(=O)Nc1ccccc1 -7.99%
CC(=O)Oc1cccc(N2C(=O)C3CC=C(Cl)CC3C2=O)c1 (configuration not stated) 6.02%
CCC1(C(=O)c2ccccc2)C(c2cccc([N+](=O)[O-])c2)C1(C(=O)OC)C(=O)OC (configuration not stated) -10.6%
O=C(C1=C(O)C(=O)N(Cc2ccccc2)C1c1ccco1)c1ccco1 (configuration not stated) 17.3%
Cc1ccc(S(=O)(=O)N2CCN(C)CC2)cc1C(=O)NC1CCCCC1 0.44%
CCOc1ccc(CN2CCN(Cc3c[nH]c4ccccc34)CC2)cc1 -65.4%
CC1CN(C(=S)Nc2cccc(F)c2)CC(C)O1 (configuration not stated) -3.8%
COc1cccc(NC(=O)c2ccccc2N(Cc2ccccc2)S(C)(=O)=O)c1 0.24%
COc1ccc(/C=C/C(=O)c2ccc(OC)cc2O)cc1 -6.12%
COc1ccc(CC(=O)N/N=C(\C)c2ccccn2)cc1 8.79%
O=C(CCCN1CCc2[nH]c3ccc(F)cc3c2C1)c1ccc(F)cc1 -45%
Cc1cccc(NC(=O)CCn2c(=O)oc3ccccc32)c1 -6.84%
O=C(CSC(=S)N1CCCCC1)c1c(F)cccc1F 4.19%
CNc1nnc(-c2ccco2)s1 -1.81%
COC(=O)C1=C(C)N(C(C)c2ccccc2)C(=O)/C1=C\c1ccco1 (configuration not stated) 20.9%
Cc1cccc(CCNS(=O)(=O)c2ccc(S(=O)(=O)NC3CCCC3)cc2)c1 -9.33%
O=S(=O)(NC1CC1)c1ccc(Cl)cc1 4.09%
CC(C)CNC(=O)C(=O)Nc1ccc(N(C)C)cc1 -3.21%
CC(=O)Nc1ccc(NC(=O)COc2ncnc3ccccc23)cc1 8.73%
COc1ccc(C(=O)CC(=O)C(=O)Nc2cc([N+](=O)[O-])ccc2OC)cc1 12.6%
CCOc1ccc(N(C(=O)c2snc(C(N)=O)c2N)C(C(=O)NCC2CCCO2)c2c[nH]c3ccccc23)cc1 (configuration not stated) -29.3%
COc1ccc(C(=O)NC2CCN(C(=S)NCCc3ccccc3)CC2)cc1 0.36%
Cc1cccc(C)c1-n1c(C)cc(/C=C2\C(=O)NN(c3ccccc3)C2=O)c1C 9.92%
Cc1ccccc1NC(=O)CN1C(=O)N/C(=C\c2cccn2-c2cccc(C(=O)O)c2)C1=O 21.8%
CSc1nc2ccccc2c(=O)n1Cc1ccc(F)cc1 -9.76%
COc1ccc(NC(=O)CCN2C(=O)/C(=C/c3ccc4c(c3)OCO4)SC2=S)cc1 -4.44%
COc1ccccc1-n1c(SCC(=O)O)nc2sc3c(c2c1=O)CCC3 5.31%
O=S(=O)(NCc1ccc(Cl)cc1Cl)c1cccs1 7.61%
CCNC(=O)N1CCCC(C(=O)c2ccc(-c3ccccc3)cc2)C1 (configuration not stated) -0.46%
O=S(=O)(Nc1ccc2nc(-c3ccco3)[nH]c2c1)c1ccccc1 -5.98%
CS(=O)(=O)N1CCN(CC(=O)NC2CCCC2)CC1 2.51%
CN1CCN(C(=O)c2cnn(-c3ccccc3)c2NC(=O)c2ccc([N+](=O)[O-])cc2)CC1 5.97%
O=C(Oc1ccc([N+](=O)[O-])cc1)c1ccc(Cl)c(S(=O)(=O)N2CCCCC2)c1 7.15%
O=C(NNc1ccccn1)c1ccc(Cl)nc1 -0.49%
Cc1ccc(C)c(S(=O)(=O)N2CCCOC2CNC(=O)C(=O)NC2CCCCC2)c1 (configuration not stated) 8.68%
CN(C)S(=O)(=O)c1cccc(-c2nn(-c3ccccc3)cc2/C=C2\SC(=S)N(CC(=O)O)C2=O)c1 9.49%
CC(=O)N1c2ccc(S(=O)(=O)N(C)CC(=O)N(C)Cc3ccccc3)cc2CC1C (configuration not stated) -2.38%
Cc1cc2c(cc1C)N(C(=O)CN1C(=O)c3ccccc3C1=O)C(C)(C)c1ssc(=S)c1-2 -5.01%
CCCN1CCn2c3c(c4cc(Br)ccc42)CCCC31 (configuration not stated) -17.6%
CC(C)C1Cc2c(sc3c2c(=O)n(-c2ccccc2)c2nncn32)CO1 (configuration not stated) 1.09%
Cc1ccc(/C=C/C(=O)Nc2cc(S(=O)(=O)N3CCCCCC3)ccc2OCC(F)(F)F)o1 21.8%
